We go through 16 molecules from ChEMBL document CHEMBL1153886, “Synthesis, analgesic and anti-inflammatory activities of novel 3-(4-acetamido-benzyl)-5-substituted-1,2,4-oxadiazoles” (2009).

Assay type in all cases: functional
Test [1] deals with Mus musculus. Put plainly: Antiinflammatory activity against carrageenan-induced paw edema in C57BL/6 mouse assessed as inhibition of paw edema at 100 mg/kg, po administered 1 hr before carrageenan challenge measured 4 hrs after carrageenan challenge relative to control. An outline of the steps: (§1)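 Male C57BL/6 mice dosed orally at 100 mg/kg as a suspension in 5% carboxymethylcellulose 1 h before challenge. 0.05 ml of 1% w/v carrageenan in 0.9% sterile saline injected subcutaneously into right hind paw plantar region under light anaesthesia. Paw volume by digital plethysmometry immediately and 4 h later. Percent inhibition ± SEM vs vehicle group; diclofenac sodium 100 mg/kg p.o. as standard.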
In general terms: In the carrageenan paw model, swelling and tenderness develop within hours.

Test [2] relates to Mus musculus. Nature of the test: Analgesic activity in C57BL/6 mouse assessed as decrease in acetic acid-induced writhing at 100 mg/kg, po administered 1 hr before acetic acid challenge measured during 30 mins of acetic acid challenge relative to control. On the set-up: scale not given: the % may be the effect or the level left. In short, it runs like this:
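Male C57BL/6 mice given 100 mg/kg orally (suspension in 5% carboxymethylcellulose) 1 h before i.p. injection of 0.25 ml 0.6% v/v acetic acid. Writhes counted over 30 min after injection. Percent inhibition calculated against mean writhing count of the control group; diclofenac sodium 100 mg/kg p.o. as standard.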
(In general: In writhing tests, fewer writhes than in controls are read as antinociception.)

For test [3], the system named is Mus musculus. Put plainly: Antiinflammatory activity against carrageenan-induced paw edema in C57BL/6 mouse assessed as increase in paw volume at 100 mg/kg, po administered 1 hr before carrageenan challenge measured 4 hrs after carrageenan challenge relative to control. An outline of the steps: as §1

As for `COc1ccc(NC(=O)CCc2nc(Cc3ccc(NC(C)=O)cc3)no2)cc1OC`, the inhibition in vivo – broadly, the relative decrease from the control value, in per cent – at 100 mg/kg with Mus musculus [1] worked out at 95.9%. For the same molecule, the Activity with Mus musculus [2] came out at 80.36%; in the test on Mus musculus [3], 3%.

In the case of `CC(=O)Nc1ccc(Cc2noc(CCC(=O)Nc3cccc(C)c3)n2)cc1`, the inhibition in vivo at 100 mg/kg in the test with Mus musculus [1] worked out at 16.4%. Also, the Activity in the test with Mus musculus [2] is given as 67.26%; in the test on Mus musculus [3], 61%.

As for `COc1ccc(NC(=O)CCc2nc(Cc3ccc(NC(C)=O)cc3)no2)cc1`, the inhibition in vivo at 100 mg/kg with Mus musculus [1] came to 49.3%. Further, the Activity in the test with Mus musculus [2] is given as 67.26%; in the test on Mus musculus [3], 37%.

`CC(=O)Nc1ccc(Cc2noc(CCC(=O)Nc3ccc(C(F)(F)F)cc3)n2)cc1`: the inhibition in vivo at 100 mg/kg in the test with Mus musculus [1] is 37%. Also, the Activity is on record as 31.55% with Mus musculus [2] and 46% in the test on Mus musculus [3].

Take `CC(=O)Nc1ccc(Cc2noc(CCC(=O)Nc3ccccc3)n2)cc1`: in the test on Mus musculus [1], the inhibition in vivo at 100 mg/kg was found to be 34.2%. Moreover, the Activity in the test with Mus musculus [2] is -13.1%; in the test on Mus musculus [3] it was 48%.

For `COc1cccc(NC(=O)CCc2nc(Cc3ccc(NC(C)=O)cc3)no2)c1`, in the test on Mus musculus [1], the inhibition in vivo at 100 mg/kg is 35.6%. Moreover, the Activity in the test on Mus musculus [2] was -7.14%; in the test on Mus musculus [3] it was 47%.

`CC(=O)Nc1ccc(Cc2noc(CCC(=O)Nc3cccnc3)n2)cc1`: the inhibition in vivo at 100 mg/kg in the test on Mus musculus [1] worked out at 87.7%. Besides, the Activity in the test with Mus musculus [2] amounted to 80.95%; in the test on Mus musculus [3], 9%.

`CC(=O)Nc1ccc(Cc2noc(CCC(=O)Nc3ccc(F)cc3)n2)cc1`: the inhibition in vivo at 100 mg/kg with Mus musculus [1] stood at 64.4%. In addition, the results for the Activity in the test on Mus musculus [2] and with Mus musculus [3] were 67.86% and 26%, respectively.

Turning to `CC(=O)Nc1ccc(Cc2noc(CCC(=O)NCc3ccccc3)n2)cc1`, the inhibition in vivo at 100 mg/kg in the test on Mus musculus [1] was 76.7%. Further, the Activity in the test with Mus musculus [2] is reported as -0.6%; in the test on Mus musculus [3], 17%.

For the molecule `O=C([O-])Cc1ccccc1Nc1c(Cl)cccc1Cl.[Na+]` [DICLOFENAC SODIUM], the inhibition in vivo at 100 mg/kg in the test on Mus musculus [1] came to 50.7%. The Activity with Mus musculus [2] turned out to be 77.38%; in the test on Mus musculus [3], 36%.

With `COc1ccc(NC(=O)CCc2nc(Cc3ccc(NC(C)=O)cc3)no2)cc1F`, the inhibition in vivo at 100 mg/kg in the test on Mus musculus [1] amounted to 60.3%. Also, the Activity with Mus musculus [2] was 36.9%; with Mus musculus [3], 29%.

As for `CC(=O)Nc1ccc(Cc2noc(CCC(=O)O)n2)cc1`, the inhibition in vivo at 100 mg/kg in the test with Mus musculus [1] is 75.3%. Moreover, the Activity is 46.43% in the test with Mus musculus [2] and 18% in the test on Mus musculus [3].

As for `CC(=O)Nc1ccc(Cc2noc(CCC(=O)Nc3ccccc3F)n2)cc1`, the inhibition in vivo at 100 mg/kg in the test on Mus musculus [1] is 67.1%. Moreover, the Activity in the test on Mus musculus [2] was -23.21%; in the test on Mus musculus [3] it was 24%.

As to `COc1ccccc1NC(=O)CCc1nc(Cc2ccc(NC(C)=O)cc2)no1`, in the test on Mus musculus [1], the inhibition in vivo at 100 mg/kg amounted to 87.7%. The Activity in the test on Mus musculus [2] was 73.81%; with Mus musculus [3] it was 9%.

Regarding `CC(=O)Nc1ccc(Cc2noc(CCC(=O)Nc3ccc(F)cc3F)n2)cc1`, the inhibition in vivo at 100 mg/kg in the test on Mus musculus [1] amounted to 52%. Also, the Activity in the test on Mus musculus [2] is -0.6%; in the test with Mus musculus [3] it was 34%.

As to `C#Cc1cccc(NC(=O)CCc2nc(Cc3ccc(NC(C)=O)cc3)no2)c1`, the inhibition in vivo at 100 mg/kg with Mus musculus [1] was determined as 84.9%. For the same molecule, the Activity in the test with Mus musculus [2] is reported as 61.31%; in the test on Mus musculus [3], 11%.
